Measured values as given in publication PMC8671219 (Arthritis & Rheumatology (Hoboken, N.j.), 2021).
Where two headings read alike, the source gives them in different places.

Legend:
[1] = test system: human primary cell cocultures (4H, LPS, SAg, BT, MyoF, /Mphg); test: BioMAP Diversity Plus Panel; type: cell-based; conditions: multicellular human primary cell systems
Procedure, shortened: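 An external provider ran BioMAP Diversity Plus profiling with each compound at the noted concentrations, scoring multiple end points per system. The systems were venular endothelial cells (4H), PBMC plus endothelial cells with LPS, PBMC plus endothelial cells with superantigen, B cells plus PBMC (BT), lung fibroblasts (MyoF), and macrophages plus venular endothelial cells. Etanercept and tofacitinib served as comparators.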

[2] = test system: rat collagen-induced arthritis; test: Rat collagen-induced arthritis model of RA; type: in vivo; conditions: rat CIA; PF-06650833 3 mg/kg twice daily or tofacitinib 10 mg/kg daily, oral, 7 days; vehicle 0.786 ± 0.043; mean ± SEM, n = 10
[3] = test system: human plasmacytoid dendritic cells; test: Plasmacytoid DC stimulation with SLE neutrophil supernatants; type: cell-based; conditions: 200 nM preincubation; 24 hours; n = 5
Procedure, shortened: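 SLE patient neutrophils were induced to undergo NETosis with R837, and their supernatants were collected. Plasmacytoid DCs were FACS-sorted from the DC fraction of healthy-volunteer buffy coats. They were cultured in 40% neutrophil supernatant with or without 200 nM test compound for 24 hours. CD83 was measured by flow cytometry against isotype control; n = 5.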

[4] = test system: nuclear localization of IRF-5 in PBMCs; test: Monocyte IRF5 nuclear localization assay; type: cell-based, human; conditions: 100 nM, 2 hours
Procedure, shortened: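 Healthy-volunteer PBMCs were incubated with 100 nM test compound or none, then stimulated with R848 or SLE patient sera for 2 hours at 37°C. IRF-5 nuclear translocation was quantified by Amnis imaging cytometry.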

[5] = test system: C-reactive protein (CRP) levels; conditions: healthy volunteers; modified-release 300 mg daily; day 14; cited from earlier work
[6] = test system: active rheumatoid arthritis; conditions: patients with active RA and inadequate response to methotrexate; cited from earlier work
[7] = test system: whole blood 21-gene IFN gene signature; test: Interferon signature modulation in Phase 1 MAD study in healthy volunteers; type: in vivo, human; conditions: 300 mg modified-release qd
Procedure, shortened: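 In a randomized, double-blind phase I multiple-ascending-dose study, healthy volunteers received modified-release test compound 300 mg once daily (n = 7) or placebo (n = 11) for 14 days. PAXgene whole blood was drawn on day 0 before the first dose and on day 14 before the last dose. RNA was sequenced, and an equally weighted 21-gene IFN signature was scored as percent change, day 14 versus day 0.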

[8] = test system: R848 induced TNF in human whole blood; test: Human whole blood cytokine release assay; type: cell-based
Procedure, shortened: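 Heparin-anticoagulated whole blood (human, mouse or rat), or PBMC derived from it, was incubated with test compound and then exposed to TLR ligand. Cytokines were measured by Meso Scale Discovery immunoassay. EC50 and Hill slope were fitted from concentration–response data, and free-drug potency was derived using measured protein binding values.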

[9] = test system: human macrophages stimulated with ACPA immune complexes; test: Macrophage ACPA-IC induced TNFα assay; type: cell-based; conditions: 100 nM inhibitor, 11 donors, mean ± SEM
Procedure, shortened: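 Human macrophages from 11 donors were preincubated with 100 nM inhibitor and then stimulated with anti-citrullinated protein antibody immune complexes. TNF in supernatants was measured by immunoassay and expressed as % of DMSO-only treatment (mean ± SEM), compared by paired t-test.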

[10] = test system: pristane-induced lupus in BALB/c mice; test: Pristane in vivo model of SLE; parameters: species or system mouse
[11] = test system: human PBMCs stimulated with SLE immune complexes; test: SLE-IC assay; type: cell-based; conditions: 100 nM, 24 hours
Procedure, shortened: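 SLE immune complexes were made by purifying IgG from plasma of an anti-RNP/anti-dsDNA-positive SLE patient and mixing it with apoptotic cells. Human PBMCs were stimulated with these complexes with or without 100 nM test compound for 24 hours. IFNα in supernatant was measured by ELISA, and RSAD2, USP18 and GBP1 by qRT-PCR as relative quantification. n = 5 donors; analysed by 2-way ANOVA.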

[12] = test system: human RA fibroblast-like synoviocytes; test: Human RA-FLS assay; type: cell-based; conditions: 100 nM
Procedure, shortened: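 Human RA fibroblast-like synoviocytes were incubated with 100 nM test compound or vehicle before adding 0.1 ng/ml IL-1β. IL-6, IL-8 and MMP-1 in supernatants were measured by Meso Scale Discovery assay and expressed as percent of vehicle control, separately per donor.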

MRL/lpr mice = test: MRL/lpr in vivo model of SLE; parameters: species or system mouse
[13] = test system: human B cells primed with IFNα and stimulated with R848; test: B cell maturation assay; type: cell-based
Procedure, shortened: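 Human B cells were isolated from Leukopaks and preincubated with 100 nM test compound, then given IFNα plus R848. Supernatants were harvested at 24 h for IL-6 and at 72 h for IL-10. Values are % of control; n = 6 donors, compared by paired t-test.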

C[C@@H]1CCN(C(=O)CC#N)C[C@@H]1N(C)c1ncnc2[nH]ccc12 [tofacitinib, reference compound]
BioMAP phenotypic profile of inflammatory readouts [1]: no impact on assays of innate immunity
paw volume on day 7 [2]: 0.371 ± 0.044 mL

CC[C@@H]1[C@H](F)C(=O)N[C@@H]1COc1nccc2cc(C(N)=O)c(OC)cc12 [PF‐06650833, 1‐{[(2S,3S,4S)‐3‐Ethyl‐4‐fluoro‐5‐oxopyrrolidin‐2‐yl]methoxy}‐7‐methoxyisoquinoline‐6‐carboxamide]
pDC CD83 up-regulation induced by neutrophil DAMPs [3]: significantly inhibited
BioMAP phenotypic profile of inflammatory readouts [1]: greatest inhibition of inflammatory readouts in assays of innate immunity
nuclear localization of IRF-5 stimulated by R848 ([4]; without compound 23.0 ± 13.0, n = 3): 6.8 ± 4.4%
IRF-5 nuclear localization in response to SLE patient sera ([4]; without compound 38.6 ± 18.4, n = 12): 24.2 ± 13.0%
CRP levels [5]: statistically significant reductions
disease activity in phase II study [6]: significant effects on disease activity
subjects with negative change of IFN gene score between day 0 and day 14 [7]: 6 of 7
reduction of IFN gene signature, median percent change day 14 vs day 0 ([7]; 14 days, n = 7, placebo +9.1%): 28.8%
difference in IFN gene signature change vs placebo ([7]; day 14): −37.9%
EC50 ([8]; read-out: EC50 values across the preclinical assays): 2 to 10 nM
IC50 ([8]; read-out: IC50 total, human whole blood R848 induced TNF): 8.8 nM
ACPA IC-induced TNF release, % of that seen with DMSO treatment alone [9]: 57.5 ± 17.9%
anti-SSA IgG at week 20 ([10]; 200mpk in chow weeks 8-20, control 7,693 ± 1,241): 2,726 ± 494 units/ml
anti-RNP IgG at week 20 ([10]; 200mpk in chow weeks 8-20, control 18,127 ± 7,902): 3,730 ± 2,861 units/ml
mean PAS area per tuft ([10]; kidney, week 20, pristane alone 1,252 ± 45, n = 8): 1,045 ± 47 μm^2
IFNα release from PBMCs stimulated with SLE ICs ([11]; n = 5 donors): inhibited IFNα release in all donors
induction of 3 IFN-responsive genes (RSAD2, USP18, and GBP1) ([11]; SLE ICs, PBMCs): inhibited
paw volume on day 7 [2]: 0.555 ± 0.034 mL
IL-1-induced cytokines in RA FLS [12]: did not inhibit
MMP induction by IL-1β in RA FLS [12]: able to block
cytokine and matrix metalloproteinase (MMP) release in response to all ligands profiled ([12]; RA FLS): substantially reduced
C3 and IgG deposition by immunohistochemistry (MRL/lpr mice; 200mg/kg in chow, 12-13 weeks): significantly reduced
anti-SSA (MRL/lpr mice; 200mg/kg in chow, 12-13 weeks): trends toward reductions
anti-dsDNA (MRL/lpr mice; 200mg/kg in chow, 12-13 weeks): trends toward reductions
anti-histone IgG (MRL/lpr mice; 200mg/kg in chow, 12-13 weeks): significantly reduced
glomerular nephropathy (MRL/lpr mice; 200mg/kg in chow, 12-13 weeks): significantly reduced
glomerular nuclear area by image analysis (MRL/lpr mice; 200mg/kg in chow, 12-13 weeks): significantly reduced
glomerular tuft area by image analysis (MRL/lpr mice; 200mg/kg in chow, 12-13 weeks): significantly reduced
histologic kidney inflammation (MRL/lpr mice; 200mg/kg in chow, 12-13 weeks): significantly reduced
lymphadenopathy (MRL/lpr mice; 200mg/kg in chow, 12-13 weeks): significantly reduced
splenomegaly (MRL/lpr mice; 200mg/kg in chow, 12-13 weeks): trends toward reductions
tubular injury (MRL/lpr mice; 200mg/kg in chow, 12-13 weeks): trends toward reductions
activity at 0.1 µM ([13]; 24 h, read-out: B cell IL-6 production, % of control): 50 ± 16.7%
activity at 0.1 µM ([13]; 72 h, read-out: B cell IL-10 production, % of control): 41.3 ± 7.1%

Etanercept
BioMAP phenotypic profile of inflammatory readouts [1]: predominant activity in the myofibroblast‐ and macrophage‐containing assays

N#CN1CCCC(n2nc(-c3ccc(Oc4ccc(F)cc4F)cc3)c(C(N)=O)c2N)C1 (stereo not drawn) [PF‐06250112, reference compound]
all renal histologic pathology end points other than PAS area per tuft (MRL/lpr mice; 30 mg/kg PO qd): significantly reduced
autoantibody titers (MRL/lpr mice; 30 mg/kg PO qd): significantly reduced
